Reference: ChEMBL document CHEMBL1141286, “Benzochromenones from the marine crinoid Comantheria rotula inhibit hypoxia-inducible factor-1 (HIF-1) in cell-based reporter assays and differentially suppress the growth of certain tumor cell lines” (J Nat Prod, 2007)
Activity calls are given as the source filed them. No cut-off for these calls is given here.

Experiments:
[1] = Inhibition of HIF1 activation in PC3 cells by TK-luciferase assay; type: cell-based; conditions: Homo sapiens, PC-3
Outline: (§1)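 HIF-1 reporter (pHRE-TK-Luc) assays in transfected PC-3 or T47D cells; HIF-1 induced by hypoxia or by the hypoxia mimetic 1,10-phenanthroline (10 μM); compounds at half-log concentrations; luciferase activity measured; IC50 from experiments in triplicate.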

T47D [2] = test: Inhibition of 1,10-phenanthroline-induced VEGF protein secretion in human T47D cells at 10 uM after 16 hrs by ELISA; type: functional, cell-based
Outline: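 T47D cells stimulated with 1,10-phenanthroline, compound at 10 μM; secreted VEGF in conditioned media by ELISA, normalized to cell-lysate protein.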

[3] = DPPH radical scavenging activity relative to Trolox; type: functional; set-up: concentration or dose not given beside the values
Outline: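 Compounds were made up as DMSO stocks and diluted in isopropanol to a final 10 μM. Each was mixed with DPPH in isopropanol at 10 μM or 30 μM DPPH, and absorbance was read at 515 nm. Scavenging was calculated as [1 − OD515(compound)/OD515(control)] × 100, then expressed as a percentage of Trolox activity. One experiment was run in triplicate.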

[4] = Inhibition of luciferase at 30 uM
Outline: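 Purified recombinant firefly luciferase (QuantiLum, 46.8 μg mL−1) mixed with compound in passive lysis buffer containing BSA (1 mg mL−1); equal volume of luciferase substrate added, light output read; percentage inhibition relative to DMSO control; concentration-response curves up to 30 μM.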

[5] = Inhibition of 1,10-phenanthroline-induced HIF1 activation in T47D cells by TK-luciferase assay; type: cell-based; conditions: Homo sapiens; outline: as §1
[6] = target: Hypoxia inducible factors; HIF-1-alpha, HIF-2-alpha (Homo sapiens, UniProt Q16665+Q99814); test: Inhibition of HIF1 activation in human T47D cells by TK-luciferase assay; type: cell-based; outline: as §1
[7] = Inhibition of 1,10-phenanthroline-induced HIF1 activation in PC3 cells by TK-luciferase assay; type: cell-based; conditions: Homo sapiens, PC-3; outline: as §1
T47D [8] = test: Inhibition of hypoxia induced VEGF protein secretion in human T47D cells at 10 uM after 16 hrs by ELISA; type: functional; set-up: scale not given: the % may be the effect or the level left
Outline: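 Exponentially growing T47D cells exposed to hypoxia (1% O2) with compound (10 μM) for 16 hr; secreted VEGF protein in conditioned media by ELISA, normalized to protein in cell lysates (micro BCA).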

IC50 [1] [µM]	inhibition [4] [%]	IC50 [5] [µM]	IC50 [6] [µM]	IC50 [7] [µM]	Compound	Activity (T47D [2])	Activity [3] [%]	Activity (T47D [8]) [%]
3.2	48	1.9	2.7	3.7	CCCc1cc(=O)c2c(OC)c3c(OC)cc(O)cc3cc2o1 [NEOCOMANTHERIN]	inactive	40	
> 10		3	3	> 10	CCCc1cc(=O)c2c(O)cc3cc(O)cc(OC)c3c2o1 [COMAPARVIN]	inactive		27
